Measured values: ChEMBL document CHEMBL1131140, “Synthesis and antimalarial activities of fluoroalkyl derivatives of dihydroartemisinin” (J Med Chem, 1998)

The compounds below were run on Plasmodium falciparum (assay: In vitro antimalarial activity for Plasmodium falciparum W-2).
Type: functional, organism-based
How it was run: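 P. falciparum W-2 cultured in A+ human erythrocytes, RPMI with 10% A+ human serum, 25 mM HEPES, 25 mM NaHCO3, 37 °C, 10% O2/6% CO2/84% N2. Assay at 0.5% parasitemia, 1.5% hematocrit; 2-fold dilutions (methanol stocks), final 1.6–200 nM in triplicate; [3H]hypoxanthine uptake over 42 h; IC50 by nonlinear regression of log dose–response; mean of ≥3 experiments.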
`CO[C@H]1O[C@@H]2O[C@@]3(C)CC[C@H]4[C@H](C)CC[C@@H]([C@H]1C)[C@@]24OO3` [ARTEMETHER] gave an IC50 of 5.4 nM.
`C[C@@H]1CC[C@H]2[C@@H](C)C(OCC(F)(F)C(F)(F)F)O[C@@H]3OC4(C)CC[C@@H]1[C@]32OO4` (single isomer, unassigned) showed an IC50 of 27 nM.
`C[C@@H]1CC[C@H]2[C@@H](C)C(OCC(F)(F)C(F)C(F)(F)F)O[C@@H]3OC4(C)CC[C@@H]1[C@]32OO4` (single isomer, unassigned) showed an IC50 of 34 nM.
With `C[C@@H]1CC[C@H]2[C@@H](C)C(OC(c3ccccc3)C(F)(F)F)O[C@@H]3OC4(C)CC[C@@H]1[C@]32OO4` (single isomer, unassigned) the IC50 was 66 nM.
With `C[C@@H]1CC[C@H]2[C@@H](C)C(OC(C(F)(F)F)C(F)(F)F)O[C@@H]3OC4(C)CC[C@@H]1[C@]32OO4` (single isomer, unassigned) the IC50 was 34 nM.
In the case of `C[C@H]1C(OCC(F)(F)F)O[C@@H]2OC3(C)CC[C@H]4[C@H](C)CCC1[C@@]24OO3` (single isomer, unassigned), the IC50 is reported as 31 nM.
For `C[C@@H]1CC[C@H]2[C@@H](C)C(OC(c3ccccc3)(C(F)(F)F)C(F)(F)F)O[C@@H]3OC4(C)CC[C@@H]1[C@]32OO4` (single isomer, unassigned), the IC50 was 38 nM.
`C[C@@H]1CC[C@H]2[C@@H](C)[C@](O)(C(F)(F)F)O[C@@H]3OC4(C)CC[C@@H]1[C@]32OO4` (single isomer, unassigned) showed an IC50 of 2.6 nM.
Work on `COC1O[C@@H]2OC3(C)CC[C@H]4[C@H](C)CC[C@@H]([C@H]1C)[C@@]24OO3` (single isomer, unassigned) yielded an IC50 of 7.5 nM.
In the case of `C[C@@H]1CC[C@H]2[C@@H](C)C(OCC(F)(F)C(F)(F)C(F)(F)F)O[C@@H]3OC4(C)CC[C@@H]1[C@]32OO4` (single isomer, unassigned), the IC50 is reported as 36 nM.
`CC(OC1O[C@@H]2OC3(C)CC[C@H]4[C@H](C)CC[C@@H]([C@H]1C)[C@@]24OO3)C(F)(F)F` (single isomer, unassigned) gave an IC50 of 35 nM.
For `CCOC(=O)C(OC1O[C@@H]2OC3(C)CC[C@H]4[C@H](C)CC[C@@H]([C@H]1C)[C@@]24OO3)C(F)(F)F` (single isomer, unassigned), the IC50 was 61 nM.
